# Calls of active or inactive are those of the source. The rule behind the calls is not given here.
# Key:
# Pneumocystis carinii [1] = assay: Antimicrobial activity against Pneumocystis carinii infected BALB/c mouse at 2 mg/kg/day, po after 21 days administered 4 weeks postinfection by methenamine silver nitrate staining method; assay type: functional, organism-based
# Canis familiaris [2] = assay: Toxicity in Beagle dog assessed as methemoglobin level at 5.3 mg/kg/day, po after 2 weeks; assay type: organism-based, Canis lupus familiaris; parameters: route oral; details: in vivo, 336 h
# In short: (§1)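 Male beagles aged 8–9 months (n = 2) received oral primaquine diphosphate as bulk drug in gelatin capsules on days 1–4 (0.0116 mmol/kg/day as base), dosed by day-1 body weight. Jugular or cephalic blood was drawn before dosing on days 1, 2 and 4, then on days 5, 7, 9, 11, 15, 18, 21, 25 and 29. Methemoglobin was measured by co-oximeter absorbance at four wavelengths.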
# Pneumocystis carinii [3] = assay: Antimicrobial activity against Pneumocystis carinii infected BALB/c mouse at 2 mg/kg/day, po after 21 days administered 4 weeks postinfection by Giemsa staining method; assay type: functional, organism-based
# Canis familiaris [4] = assay: Toxicity in Beagle dog assessed as increase in methemoglobin level at 5.3 mg/kg/day, po measured on day 5; assay type: organism-based, Canis lupus familiaris; parameters: route oral; details: in vivo; in short: as §1
# Pneumocystis carinii [5] = assay: Antimicrobial activity against Pneumocystis carinii infected BALB/c mouse at 0.1 mg/kg/day, po after 21 days administered 4 weeks postinfection by Giemsa staining method; assay type: functional, organism-based
# Leishmania donovani [6] = assay: Antileishmanial activity against Leishmania donovani HU3 infected in mouse; assay type: functional; details: for ED50: Leishmania donovani, HU3
# In short: (§2)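 L. donovani HU3 amastigotes, 1 × 10^7 given IV to mice. From day 7 post-infection, dosed orally once daily for 5 days in 0.25% methylcellulose-10% ethanol; reference stibogluconate given SC. Mice killed at day 14 post-infection. Parasite burden counted on liver impression smears against untreated controls. ED50 from linear regression, with 95% confidence limits.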
# Plasmodium berghei [7] = assay: Antimalarial activity Plasmodium berghei KBG-173 infected in Swiss(CD-1) mouse assessed as survival at 2 mg/kg, po treated 2 day postinfection measured on day 30; assay type: functional, organism-based; parameters: dose 2 mg/kg
# In short: (§3)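 CD-1 mice, 5 weeks old, male or female, groups of five, infected with 5 × 10^4 P. berghei KBG-173 parasitized erythrocytes. One 2 mg/kg oral dose given on a single day, from day −3 to +2 relative to inoculation. Controls untreated. Read-out is increase in mean survival time over controls and number alive at day +30.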
# Pneumocystis carinii [8] = assay: Antimicrobial activity against Pneumocystis carinii infected BALB/c mouse at 1 mg/kg/day, po after 21 days administered 4 weeks postinfection by Giemsa staining method; assay type: functional, organism-based
# In short: (§4)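 Female BALB/c mice, 6-8 weeks, immunosuppressed with dexamethasone […] in drinking water, then inoculated transtracheally with 10^6 P. carinii. From 4 weeks post-inoculation, drug given in drinking water for 3 weeks, 10 mice/group, intake monitored. Lung impression smears stained with Giemsa or methenamine silver, read blinded. Graded 0-5 on a log scale; group mean ± SE.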
# Plasmodium berghei [9] = assay: Antimalarial activity against Plasmodium berghei KBG-173 infected in Swiss(CD-1) mouse assessed as parasitemia at 1 mg/kg/day, po treated for 3 days measured on day 6
# Canis familiaris [10] = assay: Toxicity in Beagle dog assessed as increase in methemoglobin level at 0.64 mg/kg/day, po; assay type: organism-based, Canis lupus familiaris; parameters: route oral; details: in vivo
# In short: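 Beagle dogs, one male and one female per enantiomer, given 0.64 mg/kg/day (0.5 mg/kg base) orally for 4 days. After a 5-week washout the same dogs received 1.91 mg/kg/day for 4 days. Methemoglobin sampled from days −6 to 36. Each dog's values are mean of duplicate determinations.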
# Plasmodium berghei [11] = assay: Antimalarial activity against Plasmodium berghei KBG-173 infected in Swiss(CD-1) mouse assessed as survival at 4 mg/kg/day, po treated for 3 days measured on day 34; assay type: functional, organism-based
# In short: (§5)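 CD-1 mice, 5 weeks old, male or female, groups of five, infected with 5 × 10^4 P. berghei KBG-173 parasitized erythrocytes. Drug in 0.5% hydroxyethylcellulose/0.1% Tween 80, given orally once daily on days 3, 4 and 5 post-infection. Parasitemia from blood films on day +6. Read-out also includes increase in mean survival time over controls and survivors at day +34.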
# Plasmodium berghei [12] = assay: Antimalarial activity against Plasmodium berghei KBG-173 infected in Swiss(CD-1) mouse assessed as reduction in parasitemia at 4 mg/kg/day, po treated for 3 days measured on day 6; assay type: functional; parameters: scale not given: the % may be the effect or the level left; in short: as §5
# Pneumocystis carinii [13] = assay: Antimicrobial activity against Pneumocystis carinii infected BALB/c mouse at 0.5 mg/kg/day, po after 21 days administered 4 weeks postinfection by Giemsa staining method; assay type: functional, organism-based; in short: as §4
# Leishmania donovani [14] = assay: Antileishmanial activity against Leishmania donovani HU3 infected in mouse assessed as inhibition of parasites in liver at 10 mg/kg/day, po treated for 5 days administered 7 days postinfection measured after 14 days post-infection; assay type: functional; in short: as §2
# Pneumocystis carinii [15] = assay: Antimicrobial activity against Pneumocystis carinii infected BALB/c mouse at 0.5 mg/kg/day, po after 21 days administered 4 weeks postinfection by methenamine silver nitrate staining method; assay type: functional, organism-based; in short: as §4
# Plasmodium berghei [16] = assay: Antimalarial activity against Plasmodium berghei KBG-173 infected in Swiss(CD-1) mouse assessed as parasitemia at 0.25 mg/kg/day, po treated for 3 days measured on day 6
# Plasmodium berghei [17] = assay: Antimalarial activity Plasmodium berghei KBG-173 infected in Swiss(CD-1) mouse assessed as survival at 2 mg/kg, po treated 1 day postinfection measured on day 30; assay type: functional, organism-based; parameters: dose 2 mg/kg; in short: as §3
# Leishmania donovani [18] = assay: Antileishmanial activity against Leishmania donovani HU3 infected in mouse assessed as inhibition of parasites in liver at 5 mg/kg/day, po treated for 5 days administered 7 days postinfection measured after 14 days post-infection; assay type: functional; in short: as §2
# Leishmania donovani [19] = assay: Antileishmanial activity against Leishmania donovani HU3 infected in mouse assessed as inhibition of parasites in liver at 100 mg/kg/day, po treated for 5 days administered 7 days postinfection measured after 14 days; assay type: functional; in short: as §2
# Pneumocystis carinii [20] = assay: Antimicrobial activity against Pneumocystis carinii infected BALB/c mouse at 0.25 mg/kg/day, po after 21 days administered 4 weeks postinfection by Giemsa staining method; assay type: functional, organism-based; in short: as §4
# Plasmodium berghei [21] = assay: Antimalarial activity Plasmodium berghei KBG-173 infected in Swiss(CD-1) mouse assessed as mean survival time at 2 mg/kg, po pretreated 3 days before infection; assay type: functional; in short: as §3
# Plasmodium berghei [22] = assay: Antimalarial activity Plasmodium berghei KBG-173 infected in Swiss(CD-1) mouse assessed as survival at 2 mg/kg, po treated at day of infection measured on day 30; assay type: functional, organism-based; parameters: dose 2 mg/kg; in short: as §3
# Pneumocystis carinii [23] = assay: Antimicrobial activity against Pneumocystis carinii infected BALB/c mouse at 5 mg/kg/day, po after 21 days administered 4 weeks postinfection by Giemsa staining method; assay type: functional, organism-based; in short: as §4
# Plasmodium berghei [24] = assay: Antimalarial activity against Plasmodium berghei KBG-173 infected in Swiss(CD-1) mouse assessed as mean survival time at 0.25 mg/kg/day, po treated for 3 days; assay type: functional; in short: as §5
# Plasmodium berghei [25] = assay: Antimalarial activity Plasmodium berghei KBG-173 infected in Swiss(CD-1) mouse assessed as survival at 2 mg/kg, po pretreated 1 day before infection measured on day 30; assay type: functional, organism-based; parameters: dose 2 mg/kg; in short: as §3
# Leishmania donovani [26] = assay: Antileishmanial activity against Leishmania donovani HU3 infected in mouse assessed as inhibition of parasites in liver at 0.4 mg/kg/day, po treated for 5 days administered 7 days postinfection measured after 14 days post-infection; assay type: functional; in short: as §2
# Pneumocystis carinii [27] = assay: Antimicrobial activity against Pneumocystis carinii infected BALB/c mouse at 0.25 mg/kg/day, po after 21 days administered 4 weeks postinfection by methenamine silver nitrate staining method; assay type: functional, organism-based; in short: as §4
# Plasmodium berghei [28] = assay: Antimalarial activity against Plasmodium berghei KBG-173 infected in Swiss(CD-1) mouse assessed as mean survival time at 1 mg/kg/day, po treated for 3 days; assay type: functional; in short: as §5
# Pneumocystis carinii [29] = assay: Antimicrobial activity against Pneumocystis carinii infected BALB/c mouse at 5 mg/kg/day, po after 21 days administered 4 weeks postinfection by methenamine silver nitrate staining method; assay type: functional, organism-based; in short: as §4
# Pneumocystis carinii [30] = assay: Antimicrobial activity against Pneumocystis carinii infected BALB/c mouse at 1 mg/kg/day, po after 21 days administered 4 weeks postinfection by methenamine silver nitrate staining method; assay type: functional, organism-based; in short: as §4
# Plasmodium berghei [31] = assay: Antimalarial activity Plasmodium berghei KBG-173 infected in Swiss(CD-1) mouse assessed as mean survival time at 2 mg/kg, po pretreated 2 days before infection; assay type: functional; in short: as §3
smiles,measurement,setting,value
COc1cc(NC(C)CCCN)c2ncccc2c1 (centres undefined) [PRIMAQUINE],Activity,Pneumocystis carinii [1],inactive
same,Activity,Canis familiaris [2],Non-toxic
same,Activity,Pneumocystis carinii [3],inactive
same,Activity,Canis familiaris [4],Toxic
COc1cc(N[C@H](C)CCCN)c2nccc(C)c2c1Oc1ccc(Cl)c(Cl)c1.O=C(O)CCC(=O)O,Activity,Pneumocystis carinii [5],Active
same,ED90,Leishmania donovani [6],3.61 mg/kg
same,ED50,Leishmania donovani [6],1.28 mg/kg
same,Activity,Plasmodium berghei [7],inactive
same,Activity,Pneumocystis carinii [8],Active
same,Activity,Plasmodium berghei [9],0%
same,Activity,Canis familiaris [10],Toxic
same,Activity,Plasmodium berghei [11],inactive
same,Activity,Plasmodium berghei [12],0%
same,Activity,Pneumocystis carinii [13],Active
same,inhibition in vivo at 10 mg/kg/day,Leishmania donovani [14],99.3%
same,Activity,Pneumocystis carinii [15],Active
same,Activity,Plasmodium berghei [16],0.2%
same,Activity,Plasmodium berghei [17],inactive
same,inhibition in vivo at 5 mg/kg/day,Leishmania donovani [18],98%
same,inhibition in vivo at 100 mg/kg/day,Leishmania donovani [19],99.8%
same,Activity,Pneumocystis carinii [20],Active
same,MST,Plasmodium berghei [21],4.6 days
same,Activity,Plasmodium berghei [22],inactive
same,Activity,Pneumocystis carinii [23],Active
same,MST,Plasmodium berghei [24],11.6 days
same,Activity,Plasmodium berghei [25],inactive
same,inhibition in vivo at 0.4 mg/kg/day,Leishmania donovani [26],61.5%
same,Activity,Pneumocystis carinii [27],Active
same,MST,Plasmodium berghei [28],20.5 days
same,Activity,Pneumocystis carinii [29],Active
same,Activity,Pneumocystis carinii [30],Active
same,MST,Plasmodium berghei [31],8.4 days
CCN(CC)CCCCCCNc1cc(OC)cc2c(C)ccnc12 [SITAMAQUINE],ED90,Leishmania donovani [6],4.14 mg/kg
same,ED50,Leishmania donovani [6],1.55 mg/kg

# — ChEMBL document CHEMBL1649109, “Antiparasitic activities and toxicities of individual enantiomers of the 8-aminoquinoline 8-[(4-amino-1-methylbutyl)amino]-6-methoxy-4-methyl-5-[3,4-dichlorophenoxy]quinoline succinate” (Antimicrob Agents Chemother, 2008)
